Measured values taken from ChEMBL document CHEMBL1122532, “[(Aminomethyl)aryloxy]acetic acid esters. A new class of high-ceiling diuretics. 2. Modifications of the oxyacetic side chain” (J Med Chem, 1984).
Active and inactive are the calls of the source. The calls are words filed in the database; no cut-off is given here.

Key:
Rattus norvegicus [1] = assay: Oral dose necessary to produce an excretion of 2 mequiv of Na+/kg in the rat urine in the 4-h period after peroral administration; assay type: ADME, organism-based; details: in vivo
In short: (§1)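 Rats dosed orally. Urinary Na⁺ was measured over the 4 h after dosing. ED₂ is the oral dose (mg/kg) giving excretion of 2 mequiv Na⁺/kg in that period.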

Rattus norvegicus [2] = assay: Oral dose necessary to produce an excretion of 2 mequiv of Na+/kg in the rat urine in the 4-h period after peroral administration; inactive; assay type: ADME, organism-based; details: in vivo; in short: as §1
Rattus norvegicus [3] = assay: Oral dose necessary to produce an excretion of 2 mequiv of Na+/kg in the rat urine in the 4-h period after peroral administration; Inactive; assay type: ADME, organism-based; details: in vivo; in short: as §1
Canis familiaris [4] = assay: Oral dose in mg/kg necessary to produce an excretion of 5 mequiv of Na+/kg in the dog urine during 6-h period after dosing; details: in vivo
Canis familiaris [5] = organism: Canis familiaris; assay: Relative amount of acid ([4-(3-Aminomethyl-4-hydroxy-benzoyl)-2,3-dichloro-phenoxy]-acetic acid;) appearing in dog plasma was reported; assay type: functional, Canis lupus familiaris
[6] = Dose required for 50% inhibition of chloride transport in frog cornea was evaluated; assay type: functional
frog = assay: Dose required for 50% inhibition of chloride transport in frog cornea was evaluated; No inhibition; assay type: functional, tissue-based

CCOC(=O)COc1ccc(Oc2ccc(O)c(CN)c2)c(Cl)c1Cl.Cl
ED2 (Rattus norvegicus [1]): 0.8 mg/kg

CCOC(=O)C(C)(C)Oc1ccc(C(=O)c2ccc(O)c(CN)c2)c(Cl)c1Cl.Cl
ED2 (Rattus norvegicus [2]): Not Active

CC(=O)COc1ccc(C(=O)c2ccc(O)c(CN)c2)c(Cl)c1Cl.Cl
ED2 (Rattus norvegicus [1]): 28.5 mg/kg

CCOC(=O)C(C)Oc1ccc(C(=O)c2ccc(O)c(CN)c2)c(Cl)c1Cl.Cl (stereo unspecified)
ED2 (Rattus norvegicus [1]): 19.5 mg/kg

CCOC(=O)C1Cc2cc(C(=O)c3ccc(O)c(CN)c3)c(Cl)c(Cl)c2O1 (stereo unspecified)
ED2 (Rattus norvegicus [1]): 0.11 mg/kg

CCOC(=O)CCCOc1ccc(Oc2ccc(O)c(CN)c2)c(Cl)c1Cl.Cl
ED2 (Rattus norvegicus [1]): 13.5 mg/kg

COc1ccc(C(=O)c2ccc(O)c(CN)c2)c(Cl)c1Cl.Cl
ED2 (Rattus norvegicus [3]): Not Active

CCOC(=O)CCc1ccc(Oc2ccc(O)c(CN)c2)c(Cl)c1Cl.Cl
ED2 (Rattus norvegicus [1]): 10.7 mg/kg

CCOC(=O)COc1ccc(C(=O)c2ccc(O)c(CN)c2)c(Cl)c1Cl.Cl
ED5 (Canis familiaris [4]): 1 mg/kg | Relative amount (Canis familiaris [5]): 100% | ED2 (Rattus norvegicus [1]): 2.5 mg/kg | IC50 [6]: 14.6 µM

Cl.NCc1cc(C(=O)c2ccc(OCC(=O)O)c(Cl)c2Cl)ccc1O
ED5 (Canis familiaris [4]): 0.71 mg/kg | IC50 [6]: 8.4 µM | ED2 (Rattus norvegicus [3]): Not Active

CCOC(=O)Cc1ccc(Oc2ccc(O)c(CN)c2)c(Cl)c1Cl.Cl
ED2 (Rattus norvegicus [1]): 21.5 mg/kg

CCOC(=O)c1ccc(Oc2ccc(O)c(CN)c2)c(Cl)c1Cl.Cl
ED2 (Rattus norvegicus [3]): Not Active

CCOC(=O)CSc1ccc(Oc2ccc(O)c(CN)c2)c(Cl)c1Cl.Cl
ED2 (Rattus norvegicus [1]): 1.22 mg/kg

Cl.N#CCOc1ccc(C(=O)c2ccc(O)c(CN)c2)c(Cl)c1Cl
ED2 (Rattus norvegicus [3]): Not Active

Cl.NCc1cc(C(=O)c2ccc(OCCO)c(Cl)c2Cl)ccc1O
ED5 (Canis familiaris [4]): 5.5 mg/kg | Relative amount (Canis familiaris [5]): 13% | ED2 (Rattus norvegicus [1]): 1 mg/kg | Inhibition (frog): inactive

Cl.NCc1cc(C(=O)c2ccc(OCC(N)=O)c(Cl)c2Cl)ccc1O
ED5 (Canis familiaris [4]): 0.7 mg/kg | Relative amount (Canis familiaris [5]): 67% | ED2 (Rattus norvegicus [1]): 17 mg/kg | IC50 [6]: 16.5 µM

Cl.NCCOc1ccc(C(=O)c2ccc(O)c(CN)c2)c(Cl)c1Cl
ED5 (Canis familiaris [4]): 8 mg/kg | Relative amount (Canis familiaris [5]): 25% | ED2 (Rattus norvegicus [1]): 16.2 mg/kg | Inhibition (frog): inactive
